Results taken from PubChem BioAssay AID624467 (The Scripps Research Institute Molecular Screening Center, 2012).
Screen size: about 360,000 compounds; about 3,600 (1%) were called active. Shown is part of a subset that was picked to be rich in actives. Unmarked numbers belong to inactive results.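 The calls were made as follows: active = activation above the mean activation of all test compounds in the run plus 3 SD (cut at about 38% in these data); inactive = the rest.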

These compounds were tested against Trace amine-associated receptor 1 (Homo sapiens) (UniProt Q96RJ0) (assay: activators of TAAR1 calcium mobilization – Fluo-8 calcium fluorescence, CHO RD-HGA16 cells, primary screen (AID 624467)). Conditions: CHO RD-HGA16 TAAR1, Fluo-8 calcium fluorescence; at 3 µM; active compounds read high; vehicle wells 0%, saturating PEA agonist 100%.
Trace amine-associated receptor 1 (Homo sapiens), sequence (Q96RJ0 whole entry, looked up): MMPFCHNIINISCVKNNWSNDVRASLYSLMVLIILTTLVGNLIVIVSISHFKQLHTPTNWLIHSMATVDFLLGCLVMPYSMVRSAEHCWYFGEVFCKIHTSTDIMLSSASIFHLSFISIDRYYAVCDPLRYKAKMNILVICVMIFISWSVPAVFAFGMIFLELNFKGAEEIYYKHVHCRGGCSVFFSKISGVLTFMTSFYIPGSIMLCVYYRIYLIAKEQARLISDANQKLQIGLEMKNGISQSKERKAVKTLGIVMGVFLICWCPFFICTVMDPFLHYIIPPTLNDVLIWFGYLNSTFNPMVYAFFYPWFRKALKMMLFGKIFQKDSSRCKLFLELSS
Procedure, shortened: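 Signal – calcium-sensitive Fluo-8 signal, excitation 470-495, emission 515-575 nm · System – RD-HGA16 (CHO) cells co-expressing Gα16 and hTAAR1 · Incubation – 17-24 h seeding, 75 min 37 °C dye, 30 min RT · Compound dosing – 3 µM single concentration · Repeats – no replicates (n 1)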

How did the activation turn out when O=C(NCCc1ccccc1)C1CC1 was run?
The activation was 20.1%.

For CC(C)S(=O)(=O)c1csc(NC(=O)Nc2ccc(Cl)cc2)c1Cl, which activation is on record?
Its activation is 17.9%.

NC[C@H](Cc1ccccc1)NCCc1cc(C(F)(F)F)cc(C(F)(F)F)c1 was tested. Which activation did it give?
Its activation is 47.6% (active).

Which activation does the source give for Cc1ccc(NS(=O)(=O)c2ccc3c(c2)oc(=O)n3C)c(C)c1 here?
The activation was 3.17%.

How did the activation turn out when NC(c1csc(NC(=O)Nc2ccccc2Oc2ccccc2)n1)c1ccccc1Cl (configuration not stated) was run?
Its activation is 13.7%.

With COc1ccc(C(CNC(=O)c2cccc(S(=O)(=O)Nc3ccccc3Cl)c2)N2CCOCC2)cc1 (configuration not stated) as the compound, how does the activation read?
Its activation is -1.44%.

For COC(=O)c1c(-c2ccc(OC)cc2)c2c(c3c4ccccc4n(S(=O)(=O)c4ccc(C)cc4)c13)C(=O)N(C)C2, which activation is on record?
The activation was -0.97%.

How did the activation turn out when CC(C)[C@@H](C)/C=C/[C@@H](C)[C@H]1CC[C@@H]2[C@]1(C)CCC1[C@]23C=C[C@]2(C[C@@H](O)CC[C@]12C)N(c1ccc([N+](=O)[O-])cn1)O3 (some centres not stated) was run?
The activation was -0.81%.

For Fc1ccc(-n2c(Cc3ccccc3)nnc2SCc2nc(-c3ccc(Cl)cc3)no2)cc1, which activation is on record?
Its activation is 2.7%.

COc1ccc(/C(N)=N/OC(=O)CCCc2ccccc2)cc1 was tested. Which activation did it give?
The activation was 5.81%.

For CC(C)c1c(C(=O)N/N=C/c2ccccc2C(=O)O)nnn1-c1nonc1N, which activation is on record?
Its activation is 2.66%.

With Cc1ccccc1C(=O)N[C@H](C(=O)N1CCC[C@H]1C(=O)NCc1ccccc1)C(C)C as the compound, how does the activation read?
The activation was 1.24%.

For CC(=O)Nc1ccc(SC[C@H](Cc2ccccc2)N2CC[C@@H](C)CCC2=O)cc1, which activation is on record?
The activation was 9.24%.

How did the activation turn out when Cc1[nH]c2ccccc2c1CC(=O)Nc1ccc(Nc2cccnc2)c(-c2cccc(Cl)c2)c1 was run?
The activation was 1.11%.

For C/C(COc1ccccc1)=N\NC(=O)c1nnn(-c2nonc2N)c1-c1ccc(C)cc1, which activation is on record?
Its activation is 6.16%.

How did the activation turn out when Cc1nc(-c2ccc(NC(=O)c3cccs3)cc2)cs1 was run?
The activation was 44.8% (active).

CCOC(=O)Cc1csc(NC(=O)Nc2ccccc2)n1 was tested. Which activation did it give?
Its activation is 51.5% (active).

For O=C(COC(=O)c1cccc(Cl)c1)NC(=O)NCc1ccccc1, which activation is on record?
The activation was 2.7%.

With c1ccc2c(CCN3CCNC[C@H]3Cc3cccc4ccccc34)cccc2c1 as the compound, how does the activation read?
Its activation is 33.5%.

For CSc1ccc(-c2c(C#N)c(N)nc3c2c(C)nn3-c2ccccc2)cc1, which activation is on record?
Its activation is 8.14%.

Which activation does the source give for O=C(NCCCc1ccccc1)C(=O)NCC1OCCN1S(=O)(=O)c1ccccc1 (configuration not stated) here?
The activation was 8.57%.

For COc1cc(OC)cc(C(=O)NCC(=O)OCC(=O)NC(C)CCc2ccccc2)c1 (configuration not stated), which activation is on record?
The activation was 4.34%.

COc1ccc(CC(N)c2csc(NC(=O)Nc3ccc(C(C)C)cc3)n2)cc1 (configuration not stated) was tested. Which activation did it give?
The activation was 47.2% (active).

Which activation does the source give for COC(=O)[C@@H](Cc1ccccc1)NC(=O)NCCc1ccccc1 here?
Its activation is -0.6%.

With COc1ccc(-c2cc(C(F)(F)F)nc(SCCC(=O)NCc3ccco3)n2)cc1 as the compound, how does the activation read?
The activation was 0.17%.

For CC(=O)N1Cc2cc(C(=O)NCc3cccc(F)c3)nc(-c3cccc(C4=CCCC4)c3)c2[C@H]1CCO, which activation is on record?
The activation was 1.95%.

For NC(N)=Nc1nc2ccc(Br)cc2c(=O)[nH]1, which activation is on record?
Its activation is 10.5%.

With Cc1ccccc1S(=O)(=O)Cc1ccc(C(=O)NCCN2CCCCC2C)o1 (configuration not stated) as the compound, how does the activation read?
The activation was 8.73%.

Which activation does the source give for NC(Cc1ccccc1)c1csc(Nc2cc(Oc3ccccc3)ncn2)n1 (configuration not stated) here?
Its activation is 69.5% (active).

How did the activation turn out when CC(C)(C)n1nc(C2CC2)c(Br)c1NC(=O)c1ccccc1F was run?
Its activation is -2.19%.

Which activation does the source give for COCCn1nnnc1C(c1cc2ccc(OC)cc2[nH]c1=O)N1CCc2ccccc2C1 (configuration not stated) here?
Its activation is 5.6%.

Which activation does the source give for Cc1ccc(NC(=O)CN2C(=O)NC(C)(c3ccc(Cl)cc3)C2=O)c(Br)c1 (configuration not stated) here?
The activation was 42.4% (active).

How did the activation turn out when Cc1ccc(Cl)cc1N1CCN(C(=O)c2cccc3c(=O)c(C)c(-c4ccccc4)oc23)CC1 was run?
Its activation is 78% (active).

With O=C(NCCc1ccc(Cl)cc1)C1CCCN1C(=O)NCc1ccccc1 (configuration not stated) as the compound, how does the activation read?
The activation was -0.77%.

With Cc1ccc(NC(=O)Cn2c(C)csc2=O)cc1 as the compound, how does the activation read?
The activation was 0.43%.

CC1CCN(C(=O)c2cccc(S(=O)(=O)N3CCCc4ccccc43)c2)CC1 was tested. Which activation did it give?
The activation was 2.06%.

With Cc1cc(=O)oc2c(C)c(OCC(=O)NCCc3ccc(S(N)(=O)=O)cc3)ccc12 as the compound, how does the activation read?
Its activation is 0.73%.

COc1ccccc1N1CCN(C(=O)c2cn(-c3ccccc3)nc2-c2cccnc2)CC1 was tested. Which activation did it give?
Its activation is 19.1%.

Which activation does the source give for COc1ccc(N(C(=O)CNC(=O)c2ccco2)C(C(=O)NCC2CCCO2)c2ccccc2)cc1Cl (configuration not stated) here?
Its activation is 14%.

How did the activation turn out when CCCc1cc(C(=O)Nc2ccc(Cl)cn2)cs1 was run?
The activation was 0.75%.

O=C(Cn1nnc(-c2ccccc2)n1)N/N=C/c1ccc(-c2ccc(Cl)cc2)o1 was tested. Which activation did it give?
Its activation is -0.07%.

With Brc1cnc2ccccc2c1N1CCCCC1 as the compound, how does the activation read?
Its activation is 5.6%.

Which activation does the source give for Cc1nc(NC(=O)C(C)(C)C)sc1[N+](=O)[O-] here?
The activation was 1.6%.

Which activation does the source give for O=C1CC(c2ccccc2)C(c2ccccc2)=NN1 (configuration not stated) here?
The activation was 2.78%.

CC1(C)c2[nH]c3ccccc3c2C[C@H]2C(=O)N(N)CC(=O)N21 was tested. Which activation did it give?
The activation was 4.18%.

CN(c1cccc(NC(=O)Nc2ccc(Cl)cc2)c1)S(C)(=O)=O was tested. Which activation did it give?
The activation was 46.9% (active).

For CCOc1ccc(Br)cc1S(=O)(=O)Nc1ccc(S(=O)(=O)Nc2cc(C)on2)cc1, which activation is on record?
Its activation is -0.13%.

For CCCCCc1c(-c2cccc(Br)c2)ncn1CCc1ccccc1OC, which activation is on record?
Its activation is 50.1% (active).

For COc1cc(OC)c(-n2cc(-c3ccc(Cl)cc3)[nH]c2=O)cc1Cl, which activation is on record?
Its activation is 135% (active).

Which activation does the source give for Cc1ccc(NC(=O)Nc2cc(-c3ccccc3)nn2C)cc1Cl here?
Its activation is 11.2%.

For O=C(CO/N=C/c1ccccc1O)NNC(=O)c1ccccc1Cl, which activation is on record?
Its activation is 8.86%.

Cc1ccc2c(c1)C(O)(CC(=O)c1cccnc1)C(=O)N2 (configuration not stated) was tested. Which activation did it give?
The activation was 0.5%.

How did the activation turn out when CN(C(=O)CN1C(=O)NC(C)(CCc2ccccc2)C1=O)c1ccccc1 (configuration not stated) was run?
Its activation is 1.03%.

How did the activation turn out when N/C(=N\c1nc2ccccc2o1)NC(=O)C(Cc1ccccc1)N1C(=O)c2ccccc2C1=O (configuration not stated) was run?
The activation was -1.96%.

O=S(=O)(Cc1cc(Sc2ccccc2)nc(-c2ccccc2)n1)c1ccccc1 was tested. Which activation did it give?
The activation was 11.3%.

How did the activation turn out when CC1CCN(C(=O)CCc2nnc3ccc(NCc4ccco4)nn23)CC1 was run?
Its activation is 6.46%.

How did the activation turn out when O=C(Nc1nnc(COc2ccccc2)s1)Nc1ccccc1F was run?
The activation was -0.19%.

For CC(NC(=O)C(=O)NN=C1CCC(C(C)(C)C)CC1)c1ccccc1 (configuration not stated), which activation is on record?
The activation was -1.32%.

With CCC(c1nnnn1Cc1ccco1)N(Cc1cc2cc(OC)ccc2[nH]c1=O)C1CCCCC1 (configuration not stated) as the compound, how does the activation read?
The activation was 1.97%.

How did the activation turn out when COc1cc(OC)c(N2CC(C(=O)Nc3cc(Cl)ccc3N3CCOCC3)CC2=O)cc1Cl (configuration not stated) was run?
The activation was 9.38%.

For C[C@H](O)[C@@H]1CN2CCc3ccc(-c4ccc5c(c4)OCO5)cc3[C@@H]2C[C@@H]1N(C)C(=O)C1CCCCC1, which activation is on record?
Its activation is -1.03%.

O=C(NCc1ccccc1)[C@H]1CCCN1C(=O)[C@H]1CCCN1C(=O)N1CCOCC1 was tested. Which activation did it give?
Its activation is 1.52%.

CCc1c(-c2ccccc2OC)ncn1CCc1ccccc1OC was tested. Which activation did it give?
Its activation is 53% (active).

With CC(=O)Oc1ccc(Cn2c(C)c(C(=O)NCc3ccc(C#N)cc3)sc2=O)cc1 as the compound, how does the activation read?
The activation was 140% (active).

How did the activation turn out when Cc1ccc(S(=O)(=O)n2nc(OC(=O)C(C)(C)C)cc2N)cc1 was run?
The activation was 2.73%.

For COc1ccc(C(=O)NC(=S)NNC(=O)c2c(-c3ccccc3)noc2C)cc1, which activation is on record?
The activation was 120% (active).

Which activation does the source give for Cn1c(=O)c2c(nc(SCCNS(=O)(=O)c3ccccc3)n2C)n(C)c1=O here?
The activation was 1.23%.

For O=[N+]([O-])c1ccccc1N/N=C1\CCc2ccccc21, which activation is on record?
Its activation is -0.37%.

How did the activation turn out when O=C(O)CC(SCC(=O)Nc1ccc(Br)cc1)C(=O)O (configuration not stated) was run?
The activation was 5.77%.

With O=C(CN1CCSCC1)N/N=C/c1ccc(Cl)cc1 as the compound, how does the activation read?
The activation was 12.7%.

How did the activation turn out when Clc1ccccc1Nc1nc(NCc2cccs2)nc2ccsc12 was run?
The activation was 7.75%.

For Cc1c(CN2CCCCC2)c(O)n(CCO)c(=O)c1C#N, which activation is on record?
The activation was 11.5%.

CN(C(=O)COC(=O)c1ccc(Br)o1)c1c(N)n(Cc2ccccc2)c(=O)[nH]c1=O was tested. Which activation did it give?
Its activation is 0.16%.

With O=C(Nc1ccc(Cl)cc1)Nc1ccc(Oc2cccnc2)nc1 as the compound, how does the activation read?
Its activation is 35.4%.

Which activation does the source give for CCc1ccc2oc(-c3ccc(N)cc3)nc2c1 here?
The activation was 11.3%.

Which activation does the source give for CC(C)[C@H](NC(=O)N1CCn2c1nc1ccccc12)C(=O)NCCc1ccccc1 here?
Its activation is 38.9% (active).

How did the activation turn out when O=C1CCCN2N=C(SCC(=O)Nc3ccc(Br)cc3)SC2=N1 was run?
Its activation is 46.4% (active).

For Nc1cccc2c1C(=O)N(Cc1nnc(-c3ccccc3Br)o1)C2=O, which activation is on record?
The activation was 75.4% (active).

With CCCCCCc1cc2cc(-c3nnc(-c4cccc(OC)c4)o3)c(=O)oc2cc1O as the compound, how does the activation read?
Its activation is 16.7%.

Which activation does the source give for COc1ccc(-c2cn[nH]c2-c2ccc(OC)cc2)cc1 here?
The activation was 5.38%.

How did the activation turn out when COC(=O)c1[nH]c2cccc(C)c2c1NC(=O)CN1CCCc2ccccc21 was run?
Its activation is 38.2% (active).

How did the activation turn out when C=CCNC(=O)COC(=O)c1ccccc1C(=O)N(C)C1CCCCC1 was run?
The activation was 5.08%.

O=C(NCCCN1CCOCC1)c1cn(-c2ccccc2)nc1-c1ccc(F)cc1 was tested. Which activation did it give?
The activation was 3.53%.

Which activation does the source give for Cc1cc2nc3c(=O)n(Cc4ccccc4)c(=O)[nH]c3nc2cc1N here?
Its activation is 53.8% (active).

Which activation does the source give for O=P(O)(CP(=O)(c1ccccc1)c1ccccc1)c1ccccc1 here?
The activation was 12.7%.

CCN1C(=O)N[C@@H]2C[C@H](C(=O)N3CCCC3)[C@H](C)[C@H](c3ccccc3)C[C@@H]21 was tested. Which activation did it give?
The activation was 0.86%.

With Cn1nccc1NC(=O)CC(CC(=O)O)c1ccccc1 (configuration not stated) as the compound, how does the activation read?
The activation was 1.46%.
